Measurements published in ChEMBL document CHEMBL1139880, “Potent and selective agonists of human melanocortin receptor 5: cyclic analogues of alpha-melanocyte-stimulating hormone” (J Med Chem, 2007).
Starred links: 1 amine or outer side, 2 acyl side, 3 side chain; linkers in the order of their positions; H or OH if unused. Positions of bridges follow the written chain, without caps; N, C: chain ends. Non-standard residues stand in square brackets, D forms with d. Residues, ends and D or L forms follow the SMILES beside them. ξ: configuration not given here. X2 = O=C([C@@H](Cc1ccc(Cc2ccccc2)cc1)N[*:1])[*:2]; Oic(3aξ,7aξ) = O=C(O)[C@@H]1CC2CCCCC2N1; Pip = O=C(O)[C@@H]1CCCCN1; Nle = CCCC[C@H](N)C(=O)O

Columns and labels:
Melanocortin receptor 5 [1] = target: T1, Melanocortin receptor 5 (Homo sapiens, UniProt P33032); experiment: Displacement of [125I]NDPalphaMSH from human cloned MC5R expressed in CHO cells; type: cell-based
Melanocortin receptor 4 = Melanocortin receptor 4 (Homo sapiens, UniProt P32245); experiment: Displacement of [125I]NDPalphaMSH from human cloned MC4R expressed in CHO cells; type: cell-based
Melanocortin receptor 3 [2] = target: T2, Melanocortin receptor 3 (Homo sapiens, UniProt P41968); experiment: Displacement of [125I]NDPalphaMSH from human cloned MC3R expressed in CHO cells; type: cell-based
Melanocortin receptor 5 [3] = target: T1, Melanocortin receptor 5; experiment: Agonist activity at human MC5R expressed in CHO cells assessed as cAMP accumulation; type: functional, cell-based
[4] = target: T3, Melanocyte-stimulating hormone receptor (Homo sapiens, UniProt Q01726); experiment: Displacement of [125I]NDPalphaMSH from human cloned melanocortin receptor 1b expressed in CHO cells; type: cell-based
[5] = target: T3, Melanocyte-stimulating hormone receptor; experiment: Agonist activity at human melanocortin receptor 1b expressed in CHO cells assessed as cAMP accumulation; type: functional, cell-based
Outline: (§1)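 Dissociated CHO cells were spun 5 min and resuspended in Earle's balanced salt solution with 10 mM HEPES pH 7.5, 5 mM MgCl2, 1 mM glutamine and 1 mg/mL BSA. They were incubated 40 min at room temperature with compound (0.003–5000 nM) plus 0.6 mM IBMX, then lysed with 0.1 M HCl. cAMP was measured by Flashplate cAMP assay.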

Melanocortin receptor 3 [6] = target: T2, Melanocortin receptor 3; experiment: Agonist activity at human MC3R expressed in CHO cells assessed as cAMP accumulation; type: functional, cell-based; outline: as §1

T3 sequence (Q01726 whole entry): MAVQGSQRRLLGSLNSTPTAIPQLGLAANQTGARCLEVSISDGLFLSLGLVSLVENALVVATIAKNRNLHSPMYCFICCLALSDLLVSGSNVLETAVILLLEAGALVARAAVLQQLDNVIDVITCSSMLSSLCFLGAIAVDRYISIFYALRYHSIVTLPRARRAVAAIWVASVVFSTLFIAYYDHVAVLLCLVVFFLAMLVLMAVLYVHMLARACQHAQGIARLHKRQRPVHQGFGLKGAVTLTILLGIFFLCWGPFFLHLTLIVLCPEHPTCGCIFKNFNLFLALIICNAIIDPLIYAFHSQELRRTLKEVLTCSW
Chain of Melanocortin receptor 4 (P32245 whole entry): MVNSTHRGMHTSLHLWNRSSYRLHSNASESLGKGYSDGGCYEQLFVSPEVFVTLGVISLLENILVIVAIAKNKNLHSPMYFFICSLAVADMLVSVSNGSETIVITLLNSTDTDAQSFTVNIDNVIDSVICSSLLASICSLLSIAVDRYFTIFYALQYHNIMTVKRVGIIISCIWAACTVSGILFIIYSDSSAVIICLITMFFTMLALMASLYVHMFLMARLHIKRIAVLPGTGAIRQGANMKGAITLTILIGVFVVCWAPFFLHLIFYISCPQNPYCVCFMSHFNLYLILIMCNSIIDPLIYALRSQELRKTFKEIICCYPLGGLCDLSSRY
T2 sequence (P41968 whole entry): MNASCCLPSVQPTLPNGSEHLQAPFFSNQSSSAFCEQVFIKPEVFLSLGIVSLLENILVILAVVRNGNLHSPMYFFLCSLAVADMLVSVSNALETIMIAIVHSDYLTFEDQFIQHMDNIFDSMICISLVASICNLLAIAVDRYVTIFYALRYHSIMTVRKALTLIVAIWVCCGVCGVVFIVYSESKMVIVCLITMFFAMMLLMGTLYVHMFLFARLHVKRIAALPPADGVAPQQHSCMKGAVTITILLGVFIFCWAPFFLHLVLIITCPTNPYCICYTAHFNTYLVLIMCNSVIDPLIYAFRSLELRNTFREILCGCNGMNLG
T1 sequence (P33032 whole entry): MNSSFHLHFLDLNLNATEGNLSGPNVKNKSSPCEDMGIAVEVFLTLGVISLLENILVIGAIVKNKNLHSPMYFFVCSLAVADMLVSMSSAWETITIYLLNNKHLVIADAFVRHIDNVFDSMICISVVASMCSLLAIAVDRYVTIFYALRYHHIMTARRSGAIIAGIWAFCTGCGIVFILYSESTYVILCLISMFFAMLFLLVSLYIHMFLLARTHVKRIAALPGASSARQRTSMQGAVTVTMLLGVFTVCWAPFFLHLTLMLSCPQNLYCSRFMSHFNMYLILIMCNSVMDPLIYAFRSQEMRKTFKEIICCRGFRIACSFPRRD

| IC50 (Melanocortin receptor 5 [1]) | IC50 (Melanocortin receptor 4) | IC50 (Melanocortin receptor 3 [2]) | EC50 (Melanocortin receptor 5 [3]) | IC50 [4] | EC50 [5] | EC50 (Melanocortin receptor 3 [6]) | Compound |
| --- | --- | --- | --- | --- | --- | --- | --- |
| 24 nM (antagonist) | 1600 nM (antagonist) | > 1000 nM | 31 nM (agonist) | > 1000 nM | – | – | CCCC[C@H](NC(C)=O)C(=O)N[C@H]1CC(=O)NCCCC[C@@H](C(N)=O)NC(=O)[C@H](Cc2c[nH]c3ccccc23)NC(=O)[C@@H]2CCCCN2C(=O)[C@@H](Cc2ccc(Cc3ccccc3)cc2)NC(=O)[C@@H]2CC3CCCCC3N2C1=O (stereo partly drawn) (Ac-[Nle]D[Oic(3aξ,7aξ)][X2][Pip]WK-NH2; lactam 2-7) |
| > 10000 nM | > 10000 nM | > 10000 nM | – | > 10000 nM | > 2500 nM | – | CCCC[C@H](NC(C)=O)C(=O)N[C@H]1CC(=O)NCCCC[C@@H](C(N)=O)NC(=O)[C@H](Cc2c[nH]c3ccccc23)NC(=O)[C@@H]2CCCN2C(=O)[C@@H](CC2CCCCC2)NC(=O)[C@H](Cc2c[nH]cn2)NC1=O |
| 2.1 nM (antagonist) | 990 nM (antagonist) | > 1000 nM | 0.29 nM (agonist) | > 1000 nM | – | – | CCCC[C@H](NC(C)=O)C(=O)N[C@H]1CC(=O)NCCCC[C@@H](C(N)=O)NC(=O)[C@H](Cc2c[nH]c3ccccc23)NC(=O)[C@@H]2CCCCN2C(=O)[C@@H](Cc2ccc(-c3ccccc3)cc2)NC(=O)[C@H](c2ccccc2)NC1=O |
| > 5000 nM | – | > 5000 nM | > 1500 nM | > 5000 nM | 540 nM (agonist) | – | CCCC[C@H](NC(C)=O)C(=O)N[C@H]1CC(=O)NCCCC[C@@H](C(N)=O)NC(=O)[C@H](Cc2c[nH]c3ccccc23)NC(=O)[C@@H]2CCCN2C(=O)[C@@H](Cc2cccs2)NC(=O)[C@H](Cc2cnc[nH]2)NC1=O |
| 0.95 nM (antagonist) | > 5000 nM | > 5000 nM | 0.99 nM (agonist) | > 5000 nM | – | – | CCCC[C@H](NC(C)=O)C(=O)N[C@H]1CC(=O)NCCCC[C@@H](C(N)=O)NC(=O)[C@H](Cc2c[nH]c3ccccc23)NC(=O)[C@@H]2CCCCN2C(=O)[C@@H](Cc2ccc(-c3ccccc3)cc2)NC(=O)[C@@H]2CC3CCCCC3N2C1=O (stereo partly drawn) |
| 780 nM (antagonist) | – | > 2000 nM | 770 nM (agonist) | > 2000 nM | > 500 nM | – | CCCC[C@H](NC(C)=O)C(=O)N[C@H]1CC(=O)NCCCC[C@@H](C(N)=O)NC(=O)[C@H](Cc2c[nH]c3ccccc23)NC(=O)[C@@H]2CCCN2C(=O)[C@@H](Cc2ccc([N+](=O)[O-])cc2)NC(=O)[C@H](Cc2cnc[nH]2)NC1=O |
| 2.7 nM (antagonist) | 720 nM (antagonist) | 3900 nM (antagonist) | 0.45 nM (agonist) | 710 nM (antagonist) | 130 nM (agonist) | – | CCCC[C@H](NC(C)=O)C(=O)N[C@H]1CC(=O)NCCCC[C@@H](C(N)=O)NC(=O)[C@H](Cc2c[nH]c3ccccc23)NC(=O)[C@@H]2CCCCN2C(=O)[C@@H](Cc2ccc(-c3ccccc3)cc2)NC(=O)[C@@H]2Cc3ccccc3CN2C1=O |
| 0.72 nM (antagonist) | 570 nM (antagonist) | 1400 nM (antagonist) | 0.37 nM (agonist) | 5.9 nM (antagonist) | 3.3 nM (agonist) | 370 nM (agonist) | CCCC[C@H](NC(C)=O)C(=O)N[C@H]1CC(=O)NCCCC[C@@H](C(N)=O)NC(=O)[C@H](Cc2c[nH]c3ccccc23)NC(=O)[C@@H]2CCCCN2C(=O)[C@@H](Cc2ccc(-c3ccccc3)cc2)NC(=O)[C@H](Cc2c[nH]cn2)NC1=O |
| 1300 nM (antagonist) | 4500 nM (antagonist) | > 20000 nM | 82 nM (agonist) | 560 nM (antagonist) | 63 nM (agonist) | > 5000 nM | CCCC[C@H](NC(C)=O)C(=O)N[C@H]1CC(=O)NCCCC[C@@H](C(N)=O)NC(=O)[C@H](Cc2c[nH]c3ccccc23)NC(=O)[C@@H]2CCCN2C(=O)[C@@H](Cc2ccc(Cl)cc2)NC(=O)[C@H](Cc2c[nH]cn2)NC1=O |
| 2.9 nM (antagonist) | 1000 nM (antagonist) | 630 nM (antagonist) | 1.6 nM (agonist) | 2100 nM (antagonist) | 350 nM (agonist) | – | CCCC[C@H](NC(C)=O)C(=O)N[C@H]1CC(=O)NCCCC[C@@H](C(N)=O)NC(=O)[C@H](Cc2c[nH]c3ccccc23)NC(=O)[C@@H]2CCCN2C(=O)[C@@H](Cc2ccc(-c3ccccc3)cc2)NC(=O)[C@@H]2CCCN2C1=O |
| 7.3 nM (antagonist) | 4700 nM (antagonist) | > 10000 nM | 0.23 nM (agonist) | 4900 nM (antagonist) | 330 nM (agonist) | – | CCCC[C@H](NC(C)=O)C(=O)N[C@H]1CC(=O)NCCCC[C@@H](C(N)=O)NC(=O)[C@H](Cc2c[nH]c3ccccc23)NC(=O)[C@@H]2CCCCN2C(=O)[C@@H](Cc2ccc(-c3ccccc3)cc2)NC(=O)[C@H](C(C)C)NC1=O |
| 0.15 nM (antagonist) | 160 nM (antagonist) | 270 nM (antagonist) | 0.031 nM (agonist) | 65 nM (antagonist) | 28 nM (agonist) | – | CCCC[C@H](NC(C)=O)C(=O)N[C@H]1CC(=O)NCCCC[C@@H](C(N)=O)NC(=O)[C@H](Cc2c[nH]c3ccccc23)NC(=O)[C@@H]2CCCCN2C(=O)[C@@H](Cc2ccc(-c3ccccc3)cc2)NC(=O)[C@@H]2CCCN2C1=O |
| 10 nM (antagonist) | 4700 nM (antagonist) | 4400 nM (antagonist) | 17 nM (agonist) | 7800 nM (antagonist) | > 2500 nM | – | CCCC[C@H](NC(C)=O)C(=O)N[C@H]1CC(=O)NCCCC[C@@H](C(N)=O)NC(=O)[C@H](Cc2c[nH]c3ccccc23)NC(=O)[C@@H]2CCCN2C(=O)[C@@H](Cc2ccc(-c3ccccc3)cc2)NC(=O)[C@@H]2CC3CCCCC3N2C1=O (stereo partly drawn) |
| 340 nM (antagonist) | – | > 10000 nM | 270 nM (agonist) | 430 nM (antagonist) | 60 nM (agonist) | > 2500 nM | CCCC[C@H](NC(C)=O)C(=O)N[C@H]1CC(=O)NCCCC[C@@H](C(N)=O)NC(=O)[C@H](Cc2c[nH]c3ccccc23)NC(=O)[C@@H]2CCCN2C(=O)[C@@H](Cc2ccc(OCC)cc2)NC(=O)[C@H](Cc2cnc[nH]2)NC1=O |
| 4.1 nM (antagonist) | 1200 nM (antagonist) | 1500 nM | 2.5 nM (agonist) | 45 nM (antagonist) | 5.3 nM (agonist) | 1400 nM (agonist) | CCCC[C@H](NC(C)=O)C(=O)N[C@H]1CC(=O)NCCCC[C@@H](C(N)=O)NC(=O)[C@H](Cc2c[nH]c3ccccc23)NC(=O)[C@@H]2CCCN2C(=O)[C@@H](Cc2ccc(-c3ccccc3)cc2)NC(=O)[C@H](Cc2c[nH]cn2)NC1=O |
| 50 nM (antagonist) | > 10000 nM | > 10000 nM | 1 nM (agonist) | > 10000 nM | > 500 nM | – | CCCC[C@H](NC(C)=O)C(=O)N[C@H]1CC(=O)NCCCC[C@@H](C(N)=O)NC(=O)[C@H](Cc2c[nH]c3ccccc23)NC(=O)[C@@H]2CCCCN2C(=O)[C@@H](Cc2ccc(-c3ccccc3)cc2)NC(=O)[C@H](C2CCCCC2)NC1=O |
